The text below walks through data of ChEMBL document CHEMBL1135937, “Further studies on conformationally constrained tricyclic tropane analogues and their uptake inhibition at monoamine transporter sites: synthesis of (Z)-9-(substituted arylmethylene)-7-azatricyclo[4.3.1.0(3,7)]decanes as a novel class of serotonin transporter inhibitors” (J Med Chem, 2002).

A short description of test [1]: Uptake ratio Ki of norepinephrine relative to serotonin (5-HT) at monoamine transporter.
The target in test [2] is Norepinephrine transporter (Rattus norvegicus, UniProt Q9WTR4). Description: Ability to inhibit high affinity reuptake of [3H]-NE (Norepinephrine transporter) into nerve ending synaptosomes prepared from brain regions. It is filed as subcellular.
Test [3] has as its target Sodium-dependent dopamine transporter (Rattus norvegicus, UniProt P23977). Nature of the test: Ability to inhibit high affinity reuptake of [3H]DA from dopamine transporter into nerve endings synaptosomes. It is filed as subcellular, Brain. In short, it runs like this:
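Rat striatal P2 synaptosomes in modified KRH buffer (pH 7.4, with nialamide), preincubated with drug for 30 min at 4 °C, then 15 min at 37 °C. Uptake of [3H]DA (~5 nM final) ran for 5 min and was stopped by cold Na-free buffer and filtration. IC50 from six concentrations in triplicate; Ki by Cheng–Prusoff, 2–4 experiments.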

Test [4] concerns the target Sodium-dependent serotonin transporter (Rattus norvegicus, UniProt P31652). Nature of the test: Inhibition of high affinity re-uptake of [3H]5-HT (serotonin) into nerve ending synaptosomes. It is filed as subcellular, Brain. In short, it runs like this:
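Synaptosomes (P2) from rat midbrain in modified KRH buffer (pH 7.4, with nialamide), preincubated with drug for 30 min at 4 °C, then 15 min at 37 °C. [3H]5-HT (~5 nM final) uptake ran for 5 min, then filtration and scintillation counting. IC50 from six concentrations in triplicate; Ki by Cheng–Prusoff, 2–4 experiments.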

Test [5] is described as follows: Uptake ratio Ki of norepinephrine relative to dopamine at monoamine transporter.
Test [6] is described as follows: Uptake ratio Ki of dopamine relative to serotonin (5-HT) at monoamine transporter.

Each structure is given as a SMILES string.

Norepinephrine transporter, sequence (Q9WTR4 whole entry): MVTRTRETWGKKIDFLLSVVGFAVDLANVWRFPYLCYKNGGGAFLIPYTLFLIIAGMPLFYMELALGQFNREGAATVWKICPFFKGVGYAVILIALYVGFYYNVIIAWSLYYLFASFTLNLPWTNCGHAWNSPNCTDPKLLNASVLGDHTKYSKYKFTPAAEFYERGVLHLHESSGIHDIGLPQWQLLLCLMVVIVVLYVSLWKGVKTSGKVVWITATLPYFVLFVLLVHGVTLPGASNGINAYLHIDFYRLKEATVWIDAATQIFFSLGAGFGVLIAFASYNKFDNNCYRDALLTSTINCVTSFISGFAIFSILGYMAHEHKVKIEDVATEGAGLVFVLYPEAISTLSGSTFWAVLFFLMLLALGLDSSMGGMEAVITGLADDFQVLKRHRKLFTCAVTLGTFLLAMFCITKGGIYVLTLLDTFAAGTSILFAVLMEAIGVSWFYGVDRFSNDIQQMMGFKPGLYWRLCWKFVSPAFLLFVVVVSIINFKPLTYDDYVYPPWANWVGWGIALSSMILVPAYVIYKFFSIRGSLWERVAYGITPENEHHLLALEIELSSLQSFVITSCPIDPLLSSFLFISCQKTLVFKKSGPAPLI
Sodium-dependent dopamine transporter, sequence (P23977 whole entry): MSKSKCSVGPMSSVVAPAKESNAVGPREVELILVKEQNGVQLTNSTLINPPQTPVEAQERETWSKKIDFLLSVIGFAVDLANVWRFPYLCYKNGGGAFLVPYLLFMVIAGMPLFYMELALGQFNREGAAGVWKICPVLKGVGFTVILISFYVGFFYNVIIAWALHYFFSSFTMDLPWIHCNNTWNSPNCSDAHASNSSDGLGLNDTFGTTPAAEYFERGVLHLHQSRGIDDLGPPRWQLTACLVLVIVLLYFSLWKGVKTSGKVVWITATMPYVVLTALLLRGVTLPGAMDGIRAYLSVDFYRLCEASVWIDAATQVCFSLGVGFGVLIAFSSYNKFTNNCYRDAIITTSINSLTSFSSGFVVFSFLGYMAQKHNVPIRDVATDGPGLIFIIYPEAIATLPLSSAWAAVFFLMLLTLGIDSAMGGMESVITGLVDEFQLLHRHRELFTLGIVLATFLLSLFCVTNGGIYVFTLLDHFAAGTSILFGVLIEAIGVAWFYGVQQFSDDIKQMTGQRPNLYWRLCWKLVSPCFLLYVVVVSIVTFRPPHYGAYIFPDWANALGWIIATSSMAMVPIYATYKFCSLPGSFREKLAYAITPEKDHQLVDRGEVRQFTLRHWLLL
Sodium-dependent serotonin transporter, sequence (P31652 whole entry): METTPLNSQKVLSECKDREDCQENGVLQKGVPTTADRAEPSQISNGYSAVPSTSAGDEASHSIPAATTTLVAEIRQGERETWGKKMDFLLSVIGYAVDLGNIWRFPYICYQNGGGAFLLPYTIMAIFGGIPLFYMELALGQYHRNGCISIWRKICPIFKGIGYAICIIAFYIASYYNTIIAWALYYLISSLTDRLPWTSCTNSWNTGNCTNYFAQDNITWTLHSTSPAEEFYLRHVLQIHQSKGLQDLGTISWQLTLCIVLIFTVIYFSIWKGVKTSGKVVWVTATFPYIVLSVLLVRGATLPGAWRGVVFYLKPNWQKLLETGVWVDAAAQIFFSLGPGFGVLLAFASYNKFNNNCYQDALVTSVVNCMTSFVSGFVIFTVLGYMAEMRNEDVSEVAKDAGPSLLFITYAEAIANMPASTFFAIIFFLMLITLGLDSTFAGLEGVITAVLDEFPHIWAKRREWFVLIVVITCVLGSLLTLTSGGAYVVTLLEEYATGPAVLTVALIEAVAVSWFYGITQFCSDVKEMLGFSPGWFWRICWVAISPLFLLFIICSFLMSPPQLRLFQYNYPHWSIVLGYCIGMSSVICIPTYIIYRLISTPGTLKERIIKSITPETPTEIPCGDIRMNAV

Turning to `COC(=O)C1C2CC3CCC1N3C/C2=C\c1cccc(Cl)c1Cl` (configuration not stated), the Ratio came out at 3.4 in test [1], 1.42 in test [5] and 2.4 in test [6]. Moreover, the inhibition constant (Ki) was determined as 1210 nM in test [2], 850 nM in test [3] and 354 nM in test [4].

For the compound `CC(=O)OCC1C2CC3CCC1N3C/C2=C\c1ccc(Cl)c(Cl)c1` (configuration not stated), the values for the Ratio in test [1], in test [5] and in test [6] were 399, 0.34 and 1170, respectively. In addition, the inhibition constant Ki in test [2] was 638 nM; in test [3], 1870 nM; in test [4] it was 1.6 nM.

Take `O=C(CCCCCCCCCC(=O)OCC1C2CC3CCC1N3C/C2=C\c1ccc(Cl)c(Cl)c1)OCC1C2CC3CCC1N3C/C2=C\c1ccc(Cl)c(Cl)c1` (configuration not stated): the Ratio in test [1] and in test [6] was greater than 1170 in each case. Besides, the figures for the Ki in test [2], in test [3] and in test [4] were greater than 10000 nM, greater than 10000 nM and 8.5 nM, respectively.

As for `CC(C)OC(=O)C1C2CC3CCC1N3C/C2=C\c1ccc(Cl)c(Cl)c1` (configuration not stated), the Ratio in test [1] worked out at 3.8; in test [5], 0.25; in test [6], 15. The Ki in test [2] turned out to be 325 nM; in test [3], 1290 nM; in test [4] it was 85.7 nM.

On to `COC(=O)C1C2CC3CCC1N3C/C2=C\c1cc2ccccc2c2ccccc12` (configuration not stated), for which the figures for the Ratio in test [1], in test [5] and in test [6] were 56, 7.93 and 7, respectively. Moreover, the Ki in test [2] amounted to 13000 nM; in test [3], 1640 nM; in test [4], 233 nM.

As for `COC(=O)C1C2CC3CCC1N3C/C2=C\c1ccc(Cl)c(Cl)c1` (configuration not stated), the Ratio in test [1] was 50; in test [5], 0.52; in test [6], 96. Besides, the values for the inhibition constant (Ki) in test [2], in test [3] and in test [4] were 1000 nM, 1920 nM and 20 nM, respectively.

Consider `CCC(=O)C1C2CC3CCC1N3C/C2=C\c1ccc(Cl)c(Cl)c1` (configuration not stated), for which the Ratio stood at 296 in test [1], 0.1 in test [5] and 3110 in test [6]. Further, the Ki was found to be 651 nM in test [2], 6840 nM in test [3] and 2.2 nM in test [4].

Turning to `O=C(OCC1C2CC3CCC1N3C/C2=C\c1ccc(I)cc1)c1ccccc1` (configuration not stated), the Ratio in test [1] is 81900; in test [5], less than 0.82; in test [6], greater than 100000. Besides, the Ki was 8190 nM in test [2] and greater than 10000 nM in test [3].

Take `COC(=O)C1C2CC3CCC1N3C/C2=C\c1ccc(/C=C2\CN3C4CCC3C(C(=O)OC)C2C4)cc1` (configuration not stated): the Ratio amounted to 34 in test [1], 0.86 in test [5] and 39.2 in test [6]. Moreover, the Ki amounted to 33400 nM in test [2], 38900 nM in test [3] and 993 nM in test [4].

On to `COC(=O)C1C2CC3CCC1N3C/C2=C\c1ccc(C)cc1` (configuration not stated), for which the Ratio was found to be 9.7 in test [1], 0.22 in test [5] and 43.3 in test [6]. In addition, the values for the Ki in test [2], in test [3] and in test [4] were 146 nM, 649 nM and 15 nM, respectively.

`CON(C)C(=O)C1C2CC3CCC1N3C/C2=C\c1ccc(Cl)c(Cl)c1` (configuration not stated): the Ratio in test [1] came out at 12.9; in test [5], 0.05; in test [6], 281. Moreover, the values for the inhibitory constant (Ki) in test [2], in test [3] and in test [4] were 396 nM, 8620 nM and 30.7 nM, respectively.

Turning to `Clc1ccc(/C=C2\CN3C4CCC3C(/C=C\c3ccccc3)C2C4)cc1Cl` (configuration not stated), the Ratio in test [1] stood at 11.4; in test [5], 1.32; in test [6] it was 8.6. Besides, the Ki in test [2] worked out at 2790 nM; in test [3] it was 2110 nM; in test [4], 245 nM.

Regarding `O=C(OCC1C2CC3CCC1N3C/C2=C\c1ccc(Br)cc1)c1ccccc1` (configuration not stated), the results for the Ratio in test [1], in test [5] and in test [6] were 1130, 1.35 and 835, respectively. Besides, the inhibition constant (Ki) in test [2] amounted to 4470 nM; in test [3], 3300 nM; in test [4] it was 3.95 nM.

`COC(=O)C1C2CC3CCC1N3C/C2=C\c1cccc(Cl)c1` (configuration not stated): the Ratio came out at 4.3 in test [1], 0.03 in test [5] and 145 in test [6]. Moreover, the Ki in test [2] amounted to 231 nM; in test [3] it was 7780 nM; in test [4], 53.6 nM.

Turning to `CN(C)C(=O)C1C2CC3CCC1N3C/C2=C\c1ccc(Cl)c(Cl)c1` (configuration not stated), the Ratio in test [1] came to 69.9; in test [5] it was 0.3; in test [6], 231. For the same compound, the inhibition constant (Ki) in test [2] was found to be 2020 nM; in test [3], 6680 nM; in test [4], 28.9 nM.

Take `O=C(OCC1C2CC3CCC1N3C/C2=C\c1cccc(Cl)c1)c1ccccc1` (configuration not stated): the Ratio worked out at 598 in test [1], 1.63 in test [5] and 367 in test [6]. In addition, the Ki in test [2] came to 6580 nM; in test [3] it was 4040 nM; in test [4], 11 nM.

As for `COC(=O)C1C2CC3CCC1N3C/C2=C\c1ccc2ccc3cccc4ccc1c2c34` (configuration not stated), the Ki in test [3] was 9920 nM; in test [4], 860 nM. In test [6], the Ratio was 11.5.

As to `CNC(=O)C1C2CC3CCC1N3C/C2=C\c1ccc(Cl)c(Cl)c1` (configuration not stated), the Ratio in test [1] turned out to be 14; in test [5], 0.11; in test [6], 127. In addition, the inhibitory constant (Ki) was determined as 417 nM in test [2], 3780 nM in test [3] and 29.8 nM in test [4].

Turning to `Cc1ccc(/C=C2\CN3C4CCC3C(COC(=O)c3ccccc3)C2C4)cc1Cl` (configuration not stated), the Ratio in test [1] and in test [6] was greater than 20000 throughout. The values for the Ki in test [2], in test [3] and in test [4] were greater than 10000 nM, greater than 10000 nM and 2 nM, respectively.

`CC(=O)OCC1C2CC3CCC1N3C/C2=C\c1ccc2ccccc2c1` (configuration not stated): the Ratio in test [1] was 153; in test [5] it was 1.03; in test [6], 148. The results for the inhibition constant (Ki) in test [2], in test [3] and in test [4] were 672 nM, 652 nM and 4.4 nM, respectively.

For `O=C(OCC1C2CC3CCC1N3C/C2=C\c1ccc(Cl)c(Cl)c1)c1ccc2ccccc2c1` (configuration not stated), the Ratio is 640 in test [1], less than 0.6 in test [5] and greater than 1070 in test [6]. The Ki was 5950 nM in test [2], greater than 10000 nM in test [3] and 9.3 nM in test [4].

As to `COC(=O)C1C2CC3CCC1N3C/C2=C\c1ccc(C(F)(F)F)cc1` (configuration not stated), the Ratio in test [1] came out at 145. Further, the Ki in test [2] turned out to be 1830 nM; in test [4] it was 12.6 nM.

On to `O=C(OCC1C2CC3CCC1N3C/C2=C\c1ccc(I)c(Cl)c1)c1ccccc1` (configuration not stated), for which the Ratio in test [1] and in test [6] was greater than 6e+06 in each case. The inhibitory constant (Ki) in test [2] and in test [3] was greater than 10000 nM each time.

`COC(=O)C1C2CC3CCC1N3C/C2=C\c1ccccc1` (configuration not stated): the Ratio in test [1] came out at 0.05; in test [5], 0.11; in test [6] it was 0.42. Further, the Ki in test [2] is 53 nM; in test [3], 481 nM; in test [4], 1140 nM.

Take `COC(=O)C1C2CC3CCC1N3C/C2=C\c1ccc(Br)c(Cl)c1` (configuration not stated): the Ratio in test [1] was 200; in test [5], 0.08; in test [6], 2360. Besides, the results for the Ki in test [2], in test [3] and in test [4] were 459 nM, 5420 nM and 2.3 nM, respectively.

Take `O=C(OCC1C2CC3CCC1N3C/C2=C\c1ccc(Cl)c(Cl)c1)c1ccc(I)cc1` (configuration not stated): the Ratio is 176 in test [1], 0.48 in test [5] and 363 in test [6]. Further, the Ki in test [2] stood at 8590 nM; in test [3], 17700 nM; in test [4] it was 48.7 nM.

As for `COC(=O)C1C2CC3CCC1N3C/C2=C\c1ccc(C(C)C)cc1` (configuration not stated), in test [1], the Ratio is 109. In addition, the figures for the Ki in test [2] and in test [4] were 1110 nM and 10.2 nM, respectively.

For `COC(=O)C1C2CC3CCC1N3C/C2=C\c1ccc(Cl)cc1` (configuration not stated), the Ratio was 6 in test [1], 0.24 in test [5] and 24.8 in test [6]. In addition, the inhibition constant Ki in test [2] was determined as 208 nM; in test [3], 853 nM; in test [4] it was 34.3 nM.

As for `COC(=O)C1C2CC3CCC1N3C/C2=C\c1ccc(F)cc1` (configuration not stated), the results for the Ratio in test [1], in test [5] and in test [6] were 1.7, 0.09 and 19.7, respectively. The inhibition constant (Ki) in test [2] was found to be 584 nM; in test [3], 6620 nM; in test [4], 335 nM.

Turning to `COC(=O)C1C2CC3CCC1N3C/C2=C\c1ccc(I)c(Cl)c1` (configuration not stated), the Ratio was 151 in test [1], 0.09 in test [5] and 1740 in test [6]. Further, the figures for the Ki in test [2], in test [3] and in test [4] were 272 nM, 3140 nM and 1.8 nM, respectively.

`COC(=O)C1C2CC3CCC1N3C/C2=C\c1ccc2ccccc2c1` (configuration not stated): the Ratio is 7.5 in test [1], 0.21 in test [5] and 35 in test [6]. For the same compound, the Ki in test [2] turned out to be 157 nM; in test [3], 735 nM; in test [4], 21 nM.

In the case of `COC(=O)C1C2CC3CCC1N3C/C2=C\c1ccc(I)cc1Cl` (configuration not stated), the Ratio in test [1] stood at 6.9; in test [5], 0.08; in test [6], 89.7. Also, the Ki turned out to be 508 nM in test [2], 6640 nM in test [3] and 74 nM in test [4].

On to `COC(=O)C1C2CC3CCC1N3C/C2=C\c1ccc(Br)cc1` (configuration not stated), for which the Ratio in test [1] was 16; in test [5] it was 0.36; in test [6], 45. The Ki in test [2] came out at 178 nM; in test [3], 495 nM; in test [4], 11 nM.

`COC(=O)C1C2CC3CCC1N3C/C2=C\c1ccc(C)c(C)c1` (configuration not stated): in test [1], the Ratio was 65. The inhibition constant (Ki) was found to be 659 nM in test [2] and 10.1 nM in test [4].
